Published values pooled from the literature.
Each line is one published result; the experiments were not run side by side.
Target: 5-hydroxytryptamine receptor 1A (HTR1A, Homo sapiens, UniProt P08908)
One construct used (P08908 1-422): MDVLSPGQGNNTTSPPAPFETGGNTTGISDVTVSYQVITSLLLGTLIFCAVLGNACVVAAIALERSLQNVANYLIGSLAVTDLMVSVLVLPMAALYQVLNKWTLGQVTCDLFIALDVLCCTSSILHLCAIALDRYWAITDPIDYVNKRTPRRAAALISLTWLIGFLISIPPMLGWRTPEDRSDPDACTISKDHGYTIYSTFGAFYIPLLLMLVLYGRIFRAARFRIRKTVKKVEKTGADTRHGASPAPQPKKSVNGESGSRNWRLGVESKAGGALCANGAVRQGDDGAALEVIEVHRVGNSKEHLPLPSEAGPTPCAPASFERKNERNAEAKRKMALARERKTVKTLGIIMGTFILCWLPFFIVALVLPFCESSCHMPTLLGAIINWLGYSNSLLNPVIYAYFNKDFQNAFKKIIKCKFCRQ

SMILES | effect on | method | endpoint | result
C[C@@H]1Cc2ccccc2N1C(=O)NCCCCN(C)[C@@H]1Cc2cccc3[nH]c(=O)n(c23)C1 | ligand displacement | radioligand | Ki | 33.2 nM
COc1ccccc1N1CCN(CCCCOc2ccc3c(c2)NC(=O)CC3)CC1 | ligand displacement | radioligand | Ki | 0.28 nM
CN1CCCCC1CCN1c2ccccc2Sc2ccc([S+](C)[O-])cc21 (stereo not drawn) | ligand displacement | radioligand | IC50 | 33.1 nM
CN(CCCCNC(=O)c1cc2ccccc2[nH]1)[C@@H]1Cc2cccc3[nH]c(=O)n(c23)C1 | ligand displacement | radioligand | Ki | 127 nM
CCCCN1CCC(COC(=O)c2ccc(N)c(OCF)c2)CC1 | cell-free assay | radioligand | Ki | > 10000 nM
CCCC[C@H](NC(=O)[C@H](C)c1c(C)[nH]c2ccc(O)cc12)c1ncc(-c2cc3ccccc3nc2OC)[nH]1 | cell-free assay |  | Ki | 2080 nM
O=C1c2ccccc2CCN1CCCCN1CCN(c2cccc(Cl)c2Cl)CC1 | ligand displacement | radioligand | Ki | 1.5 nM
CCNC(=O)c1cc2c(N3CCOC[C@@H]3C)ccnc2[nH]1 | cell-free assay | radioligand | Ki | > 10000 nM
CCOc1c(O)cc(Br)c2c1CN1CCc3cc(OCC(F)F)c(O)cc3[C@@H]1C2 | cell-free assay | radioligand | Ki | 334 nM
